Laboratory results published in ChEMBL document CHEMBL4334552, “Discovery of BMS-986260, a Potent, Selective, and Orally Bioavailable TGFβR1 Inhibitor as an Immuno-oncology Agent” (ACS Med Chem Lett, 2020).
Activity calls are given as the source filed them. The rule behind the calls is not given here.

Columns and labels:
[1] = MRT in Balb/C mouse at 5 mg/kg, iv; assay type: ADME, organism-based; conditions: in vivo
Outline: (§1)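 Male Balb/C mice (n = 3) dosed iv at 5 mg/kg and po at 10 mg/kg. Vehicle was 70% 25 mM acetate buffer pH 4.0, 5% ethanol and 25% PEG 400.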

[2] = Cmax in Balb/C mouse at 10 mg/kg, po; assay type: ADME, organism-based; design: dose 10 mg/kg, route oral; conditions: in vivo
Outline: (§2)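 Male Balb/C mice, n = 3, dosed at 5 mg/kg iv or 10 mg/kg po. The vehicle was 70% 25 mM acetate buffer pH 4.0, 5% ethanol and 25% PEG 400.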

[3] = Tmax in Balb/C mouse at 10 mg/kg, po; assay type: ADME, organism-based; conditions: in vivo; outline: as §1
[4] = Metabolic stability of compound in rat liver microsomes assessed as compound remaining after 10 mins; assay type: ADME, Microsome; conditions: read-out: Stability
[5] = Protein binding in rat serum assessed as unbound fraction; assay type: ADME, cell-free
TGF-beta receptor type-1 [6] = biological target: T1, TGF-beta receptor type-1 (Homo sapiens, UniProt P36897); assay: Inhibition of TGFbetaR1 in TGFbeta-stimulated human T cells assessed as reduction in SMAD3 phosphorylation preincubated for 1 hr followed by TGFbeta-stimulation for 90 mins by Alphalisa assay
T1 sequence (P36897 whole entry): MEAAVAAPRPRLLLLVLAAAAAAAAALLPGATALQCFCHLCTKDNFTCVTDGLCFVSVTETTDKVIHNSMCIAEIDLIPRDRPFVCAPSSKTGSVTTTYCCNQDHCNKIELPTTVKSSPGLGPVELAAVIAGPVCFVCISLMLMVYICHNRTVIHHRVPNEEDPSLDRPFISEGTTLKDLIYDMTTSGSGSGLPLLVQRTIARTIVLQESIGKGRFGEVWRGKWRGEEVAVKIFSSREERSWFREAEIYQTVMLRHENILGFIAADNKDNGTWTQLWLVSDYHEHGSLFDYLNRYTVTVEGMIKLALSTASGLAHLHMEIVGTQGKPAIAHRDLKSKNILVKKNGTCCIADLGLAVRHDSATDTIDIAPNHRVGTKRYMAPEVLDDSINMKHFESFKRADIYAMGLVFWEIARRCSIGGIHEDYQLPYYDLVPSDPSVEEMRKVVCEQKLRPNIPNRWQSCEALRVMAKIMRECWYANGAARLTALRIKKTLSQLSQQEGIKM

TGF-beta receptor type-1 [7] = biological target: T1, TGF-beta receptor type-1; assay: Inhibition of TGFbetaR1 in anti-CD3/anti-CD28/IL-2/TGFbeta -stimulated human Treg cells assessed as downregulation of FOXP3 expression incubated for 5 days by flow cytometry analysis
[8] = Half life in mouse liver microsomes in presence of UGT/UDPGA; assay type: ADME, Microsome
[9] = Half life in rat liver microsomes in presence of UGT/UDPGA; assay type: ADME, Microsome
[10] = Half life in dog liver microsomes in presence of UGT/UDPGA; assay type: ADME, Canis lupus familiaris, Microsome
[11] = Half life in mouse hepatocytes; assay type: ADME, cell-based, Hepatocyte
[12] = Half life in rat hepatocytes; assay type: ADME, cell-based, Hepatocyte
[13] = biological target: Voltage-gated inwardly rectifying potassium channel KCNH2 (Homo sapiens, UniProt Q12809); assay: Inhibition of human ERG by electrophysiology analysis
[14] = Clearance in Balb/C mouse at 5 mg/kg, iv; assay type: ADME, organism-based; conditions: in vivo; outline: as §2
[15] = Oral bioavailability in Balb/C mouse at 10 mg/kg; assay type: ADME, organism-based; conditions: in vivo; outline: as §1
[16] = Tmax in Sprague Dawley rat at 10 mg/kg, po; assay type: ADME, organism-based; conditions: in vivo
Outline: (§3)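 Male Sprague–Dawley rats (n = 3) received a PEG400 solution iv at 5 mg/kg and po at 10 mg/kg.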

[17] = Half life in Sprague Dawley rat at 5 mg/kg, iv; assay type: ADME, organism-based; conditions: in vivo
Outline: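 Male Sprague–Dawley rats (n = 3) dosed iv at 5 mg/kg as a PEG400 solution, alongside a 10 mg/kg oral arm. Half-life was derived from the iv profile.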

[18] = Clearance in Sprague Dawley rat at 5 mg/kg, iv; assay type: ADME, organism-based; conditions: in vivo
Outline: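 Male Sprague–Dawley rats, n = 3, given 5 mg/kg iv or 10 mg/kg po as a PEG400 solution.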

[19] = Oral bioavailability in Sprague Dawley rat at 10 mg/kg; assay type: ADME, organism-based; conditions: in vivo; outline: as §3
[20] = Cmax in Beagle dog at 5 mg/kg, po; assay type: ADME, organism-based, Canis lupus familiaris; design: dose 5 mg/kg, route oral; conditions: in vivo
Outline: (§4)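 Male Beagle dogs, n = 2, pretreated with pentagastrin. The po dose of 5 mg/kg was in 5% ethanol, 45% PEG400 and 50% 25 mM acetate buffer pH 4.0. The iv dose of 1 mg/kg was in 5:45:50 EtOH/PEG400/saline at 1 mL/kg.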

[21] = Tmax in Beagle dog at 5 mg/kg, po; assay type: ADME, organism-based, Canis lupus familiaris; conditions: in vivo
Outline: (§5)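 Male Beagle dogs (n = 2) were pretreated with pentagastrin and dosed iv at 1 mg/kg and po at 5 mg/kg. The oral vehicle was 5% ethanol, 45% PEG400 and 50% 25 mM acetate buffer pH 4.0. The iv vehicle was 5:45:50 EtOH/PEG400/saline at 1 mL/kg.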

[22] = Clearance in Beagle dog at 1 mg/kg, iv; assay type: ADME, organism-based, Canis lupus familiaris; conditions: in vivo; outline: as §4
[23] = Volume of distribution at steady state in Beagle dog at 1 mg/kg, iv; assay type: ADME, organism-based, Canis lupus familiaris; conditions: in vivo, read-out: Vdss; outline: as §5
[24] = Intrinsic permeability in human Caco2 cells; assay type: ADME, cell-based; conditions: Caco-2
MC-38 = assay: Antitumour activity against mouse MC38 cells allografted in C57Bl/6 mouse assessed as tumour growth upto 15 mg/kg, po qd for 28 days by digital caliper analysis; assay type: functional, organism-based
Outline: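 C57/BL6 mice bearing subcutaneous right-flank MC38 tumors (0.1 mL of 1 × 10^7 cells/mL) were randomized at about 100 mm3. Monotherapy was given orally once daily for 28 days at up to 15 mg/kg.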

[25] = Cardiovascular toxicity in dog assessed as aortic pathology at 5 mg/kg, po for 10 days; assay type: organism-based, Canis lupus familiaris; conditions: in vivo, 240 h
Outline: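 Exploratory toxicology studies of 10 days with daily oral dosing in rats and dogs. Cardiovascular findings, including valvulopathy and aortic pathology, were assessed.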

Cytochrome P450 2C8 = biological target: T2, Cytochrome P450 2C8 (Homo sapiens, UniProt P10632); assay: Induction of recombinant CYP2C8 (unknown origin) up to 24 microM; assay type: ADME; conditions: recombinant enzyme
T2 sequence (P10632 whole entry): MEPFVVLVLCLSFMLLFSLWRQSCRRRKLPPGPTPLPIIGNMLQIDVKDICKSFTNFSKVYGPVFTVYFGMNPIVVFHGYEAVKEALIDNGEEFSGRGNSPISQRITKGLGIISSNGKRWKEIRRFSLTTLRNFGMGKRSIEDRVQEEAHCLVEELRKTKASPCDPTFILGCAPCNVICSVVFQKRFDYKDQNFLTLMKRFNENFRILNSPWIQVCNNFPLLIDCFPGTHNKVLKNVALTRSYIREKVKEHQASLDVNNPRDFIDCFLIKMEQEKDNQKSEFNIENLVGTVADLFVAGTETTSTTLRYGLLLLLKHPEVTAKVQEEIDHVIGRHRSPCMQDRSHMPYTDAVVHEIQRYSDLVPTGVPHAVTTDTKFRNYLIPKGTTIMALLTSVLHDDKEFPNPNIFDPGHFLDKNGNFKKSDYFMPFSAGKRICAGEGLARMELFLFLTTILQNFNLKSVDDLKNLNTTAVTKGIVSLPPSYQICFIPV

Cytochrome P450 2C9 = Cytochrome P450 2C9 (Homo sapiens, UniProt P11712); assay: Induction of recombinant CYP2C9 (unknown origin) up to 24 microM; assay type: ADME; conditions: recombinant enzyme
Cytochrome P450 2C9, sequence (P11712 whole entry): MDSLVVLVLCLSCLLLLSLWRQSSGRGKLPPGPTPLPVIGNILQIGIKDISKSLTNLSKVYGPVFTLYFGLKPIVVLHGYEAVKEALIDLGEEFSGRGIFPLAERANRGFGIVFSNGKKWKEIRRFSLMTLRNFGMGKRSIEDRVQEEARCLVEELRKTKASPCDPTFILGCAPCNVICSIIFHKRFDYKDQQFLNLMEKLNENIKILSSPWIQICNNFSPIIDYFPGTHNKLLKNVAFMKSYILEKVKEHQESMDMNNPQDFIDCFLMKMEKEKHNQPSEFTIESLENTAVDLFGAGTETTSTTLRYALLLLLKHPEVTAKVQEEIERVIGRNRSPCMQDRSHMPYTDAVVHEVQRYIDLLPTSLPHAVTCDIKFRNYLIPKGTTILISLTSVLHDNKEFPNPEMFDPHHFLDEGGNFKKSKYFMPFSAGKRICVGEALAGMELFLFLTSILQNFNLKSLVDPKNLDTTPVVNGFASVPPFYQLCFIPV

Voltage-gated inwardly rectifying potassium channel KCNH2, sequence (Q12809 whole entry): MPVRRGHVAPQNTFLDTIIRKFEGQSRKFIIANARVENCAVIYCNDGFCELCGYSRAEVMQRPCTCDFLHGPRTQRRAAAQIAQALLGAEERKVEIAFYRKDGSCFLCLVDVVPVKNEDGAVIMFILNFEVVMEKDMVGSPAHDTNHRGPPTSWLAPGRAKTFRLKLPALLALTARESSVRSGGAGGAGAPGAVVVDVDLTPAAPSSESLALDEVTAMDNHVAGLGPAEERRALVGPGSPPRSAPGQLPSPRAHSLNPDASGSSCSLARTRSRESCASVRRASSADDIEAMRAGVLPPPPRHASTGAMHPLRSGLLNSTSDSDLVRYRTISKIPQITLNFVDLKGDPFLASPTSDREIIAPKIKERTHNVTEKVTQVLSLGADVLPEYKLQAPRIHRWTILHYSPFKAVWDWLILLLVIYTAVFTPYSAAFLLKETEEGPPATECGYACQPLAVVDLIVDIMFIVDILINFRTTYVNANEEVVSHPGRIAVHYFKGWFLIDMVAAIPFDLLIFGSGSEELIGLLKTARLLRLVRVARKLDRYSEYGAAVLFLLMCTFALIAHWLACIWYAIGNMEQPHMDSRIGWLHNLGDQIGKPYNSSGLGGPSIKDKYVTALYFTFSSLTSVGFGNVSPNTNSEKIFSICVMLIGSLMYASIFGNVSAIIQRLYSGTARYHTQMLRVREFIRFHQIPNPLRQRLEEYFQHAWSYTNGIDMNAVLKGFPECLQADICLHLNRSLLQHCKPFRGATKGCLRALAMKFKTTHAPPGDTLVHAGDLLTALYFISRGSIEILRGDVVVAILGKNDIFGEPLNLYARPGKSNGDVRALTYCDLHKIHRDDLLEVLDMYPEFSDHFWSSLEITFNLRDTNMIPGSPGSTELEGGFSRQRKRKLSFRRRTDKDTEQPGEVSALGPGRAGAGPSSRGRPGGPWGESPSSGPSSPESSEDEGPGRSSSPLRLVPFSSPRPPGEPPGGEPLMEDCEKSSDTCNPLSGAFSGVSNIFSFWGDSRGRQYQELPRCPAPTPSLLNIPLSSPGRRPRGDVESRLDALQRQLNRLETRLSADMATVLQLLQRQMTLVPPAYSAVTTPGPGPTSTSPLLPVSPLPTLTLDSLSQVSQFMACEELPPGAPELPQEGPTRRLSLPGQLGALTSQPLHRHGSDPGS

## N#Cc1cnc2ccc(-c3c(-c4ccc(F)c(Cl)c4)ncn3CCO)nn12
[1]
  MRT: 9 h
[2]
  Cmax: 16 µM
[3]
  Tmax: 0.3 h
[4]
  remaining at 10 min: 91%
[5]
  fraction unbound: 0.1
TGF-beta receptor type-1 [6]
  IC50: 150 nM
TGF-beta receptor type-1 [7]
  IC50: 230 nM
[8]
  half-life: > 2 h
[9]
  half-life: > 2 h
[10]
  half-life: 1.53 h
[11]
  half-life: 1.27 h
[12]
  half-life: 5.33 h
[13]
  IC50: > 10000 nM
[14]
  clearance: 8.3 mL/min/kg
[15]
  bioavailability: > 100%
[16]
  Tmax: 1.1 h
[17]
  half-life: 5.7 h
[18]
  clearance: 5.6 mL/min/kg
[19]
  bioavailability: > 100%
[20]
  Cmax: 11.2 µM
[21]
  Tmax: 0.67 h
[22]
  clearance: 6.4 mL/min/kg
[23]
  Vd: 1.1 L/kg
[24]
  Papp: 27.2 ×10⁻⁶ cm/s
MC-38
  inhibition: inactive
[25]
  Activity: Toxic
Cytochrome P450 2C8
  Activity: Not Active
Cytochrome P450 2C9
  Activity: Not Active
